Experimental data reported in ChEMBL document CHEMBL1121364, “Nucleoside conjugates as potential antitumor agents. 3. Synthesis and antitumor activity of 1-(beta-D-arabinofuranosyl)cytosine conjugates of corticosteroids” (1980).

Experiments:
L1210 [1] = experiment: Antitumor activity in the mice with intraperitoneal implanted L1210 lymphoid leukemia at the dose of 18 and 27.7 mg/kg/day x 5 was determined as mean survival of treated group compared to untreated; 13/9; assay type: functional, Mus musculus
Method in brief: (§1)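 C3D2F1/J female mice (C3H/HeJ female × DBA/2J male), groups of six to eight, average weight 25 g. Inoculated ip with 1 × 10^6 L1210 ascites cells taken from DBA/2Ha donor mice bearing 3-5 day old tumors. Compounds were dissolved in 0.154 N NaOH, neutralized with 0.154 N HCl (final 0.9% NaCl), and given ip daily for 5 days from 24 h post-implant. Median survival T/C; ILS = (T/C − 1) × 100; 30-day survivors counted.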

L1210 [2] = experiment: Antitumor activity in mice with intraperitoneal implanted L1210 lymphoid leukemia at the dose 9.2 and 13.2 mg/kg/day x 5 was determined as weight change (g/mouse) on 8th day; assay type: functional
Method in brief: (§2)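 C3D2F1/J female mice (C3H/HeJ × DBA/2J), groups of six to eight, average 25 g, inoculated ip with 1 × 10^6 L1210 ascites cells taken from DBA/2Ha donor mice carrying 3-5 day tumors. Compound dissolved in 0.154 N NaOH, then neutralized with 0.154 N HCl to give 0.9% NaCl. Given ip daily for 5 consecutive days starting 24 h after implantation. Body weight change per mouse recorded on day 8.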

L1210 [3] = experiment: Antitumor activity in mice with intraperitoneal implanted L1210 lymphoid leukemia at the dose 18 and 27.7 mg/kg/day x 5 was determined as weight change (g/mouse) on 8th day; assay type: functional; method in brief: as §2
L1210 [4] = experiment: Antitumor activity in the mice with intraperitoneal implanted L1210 lymphoid leukemia at the dose of 9.2 and 13.2 mg/kg/day x 5 was determined as mean survival of treated group compared to untreated; 15/11; assay type: functional, Mus musculus
L1210 [5] = experiment: Antitumor activity in the mice with intraperitoneal implanted L1210 lymphoid leukemia at the dose 18 and 27.7 mg/kg/day x 5 was determined and number of animals survived on 30 th day were reported; 0/8; assay type: functional, Mus musculus
Method in brief: (§3)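 Female C3D2F1/J mice (C3H/HeJ × DBA/2J), groups of six to eight, average weight 25 g. Each mouse got 1 × 10^6 L1210 ascites cells ip, taken from DBA/2Ha donor mice bearing 3-5 day tumors. Compound was dissolved in 0.154 N NaOH and neutralized with 0.154 N HCl (final 0.9% NaCl). Dosed ip daily ×5, starting 24 h after implant. Recorded body weight change on day 8, survival range, median survival and 30-day survivors. ILS = (T/C − 1) × 100.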

L1210 [6] = experiment: Antitumor activity in the mice with intraperitoneal implanted L1210 lymphoid leukemia at the dose 9.2 and 13.2 mg/kg/day x 5 was determined as percentage increase in the life span as compared with control tumor bearers; assay type: functional, Mus musculus; method in brief: as §1
L1210 [7] = experiment: Antitumor activity in the mice with intraperitoneal implanted L1210 lymphoid leukemia at the dose 18 and 27.7 mg/kg/day x 5 was determined as Survival time in days; Range is 9-17 days; assay type: functional, Mus musculus; method in brief: as §3
L1210 [8] = experiment: Antitumor activity in the mice with intraperitoneal implanted L1210 lymphoid leukemia at the dose 9.2 and 13.2 mg/kg/day x 5 was determined as Survival time in days; Range is 11-28 days; assay type: functional, Mus musculus; method in brief: as §1
L1210 [9] = experiment: Antitumor activity in the mice with intraperitoneal implanted L1210 lymphoid leukemia at the dose 18 and 27.7 mg/kg/day x 5 was determined as percentage increase in the life span as compared with control tumor bearers; assay type: functional, Mus musculus; method in brief: as §3
L1210 [10] = experiment: Antitumor activity in the mice with intraperitoneal implanted L1210 lymphoid leukemia at the dose 9.2 and 13.2 mg/kg/day x 5 was determined and number of animals survived on 30 th day were reported; 0/6; assay type: functional, Mus musculus; method in brief: as §1
L1210 [11] = experiment: Antitumor activity in the mice with intraperitoneal implanted L1210 lymphoid leukemia at the dose of 5 mg/kg/day x 5 was determined as mean survival of treated group compared to untreated; 13.5/9; assay type: functional, Mus musculus; method in brief: as §1
L1210 [12] = experiment: Antitumor activity in the mice with intraperitoneal implanted L1210 lymphoid leukemia at the dose of 18.2 mg/kg/day x 5 was determined as mean survival of treated group compared to untreated; 14.5/10; assay type: functional, Mus musculus; method in brief: as §1
L1210 [13] = experiment: Antitumor activity in mice with intraperitoneal implanted L1210 lymphoid leukemia at the dose 9.2 mg/kg/day x 5 was determined as weight change (g/mouse) on 8th day; assay type: functional; method in brief: as §2
L1210 [14] = experiment: Antitumor activity in mice with intraperitoneal implanted L1210 lymphoid leukemia at the dose 18.2 mg/kg/day x 5 was determined as weight change (g/mouse) on 8th day; assay type: functional; method in brief: as §2
L1210 [15] = experiment: Antitumor activity in the mice with intraperitoneal implanted L1210 lymphoid leukemia at the dose of 9.2 mg/kg/day x 5 was determined as mean survival of treated group compared to untreated; 17/9; assay type: functional, Mus musculus
L1210 [16] = experiment: Antitumor activity in mice with intraperitoneal implanted L1210 lymphoid leukemia at the dose 25 mg/kg/day x 5 was determined as weight change (g/mouse) on 8th day; assay type: functional; method in brief: as §2
L1210 [17] = experiment: Antitumor activity in mice with intraperitoneal implanted L1210 lymphoid leukemia at the dose 5 mg/kg/day x 5 was determined as weight change (g/mouse) on 8th day; assay type: functional; method in brief: as §2
L1210 [18] = experiment: Antitumor activity in the mice with intraperitoneal implanted L1210 lymphoid leukemia at the dose 9.2 mg/kg/day x 5 was determined as Survival time in days; Range is 14-42 days; assay type: functional, Mus musculus; method in brief: as §1
L1210 [19] = experiment: Antitumor activity in the mice with intraperitoneal implanted L1210 lymphoid leukemia at the dose 18.2 mg/kg/day x 5 was determined and number of animals survived on 30 th day were reported; 0/8; assay type: functional, Mus musculus; method in brief: as §3
L1210 [20] = experiment: Antitumor activity in the mice with intraperitoneal implanted L1210 lymphoid leukemia at the dose 25 mg/kg/day x 5 was determined and number of animals survived on 30 th day were reported; 0/8; assay type: functional, Mus musculus; method in brief: as §3
L1210 [21] = experiment: Antitumor activity in the mice with intraperitoneal implanted L1210 lymphoid leukemia at the dose 25 mg/kg/day x 5 was determined as Survival time in days; Range is 9-16 days; assay type: functional, Mus musculus; method in brief: as §3
L1210 [22] = experiment: Antitumor activity in the mice with intraperitoneal implanted L1210 lymphoid leukemia at the dose 5 mg/kg/day x 5 was determined as Survival time in days; Range is 9-22 days; assay type: functional, Mus musculus; method in brief: as §3
L1210 [23] = experiment: Antitumor activity in the mice with intraperitoneal implanted L1210 lymphoid leukemia at the dose 5 mg/kg/day x 5 was determined and number of animals survived on 30 th day were reported; 0/7; assay type: functional, Mus musculus; method in brief: as §3
L1210 [24] = experiment: Antitumor activity in the mice with intraperitoneal implanted L1210 lymphoid leukemia at the dose 5 mg/kg/day x 5 was determined as percentage increase in the life span as compared with control tumor bearers; assay type: functional; conditions: Mus musculus, L1210, ip; method in brief: as §3
L1210 [25] = experiment: Antitumor activity in the mice with intraperitoneal implanted L1210 lymphoid leukemia at the dose 9.2 mg/kg/day x 5 was determined as percentage increase in the life span as compared with control tumor bearers; assay type: functional; conditions: Mus musculus, L1210, ip; method in brief: as §1
L1210 [26] = experiment: Antitumor activity in the mice with intraperitoneal implanted L1210 lymphoid leukemia at the dose 18.2 mg/kg/day x 5 was determined as percentage increase in the life span as compared with control tumor bearers; assay type: functional; conditions: Mus musculus, L1210, ip; method in brief: as §3
L1210 [27] = experiment: Antitumor activity in the mice with intraperitoneal implanted L1210 lymphoid leukemia at the dose 18.2 mg/kg/day x 5 was determined as Survival time in days; Range is 10-19 days; assay type: functional, Mus musculus; method in brief: as §3
L1210 [28] = experiment: Antitumor activity in the mice with intraperitoneal implanted L1210 lymphoid leukemia at the dose 9.2 mg/kg/day x 5 was determined and number of animals survived on 30 th day were reported; 1/7; assay type: functional, Mus musculus; method in brief: as §1
L1210 [29] = experiment: Antitumor activity in the mice with intraperitoneal implanted L1210 lymphoid leukemia at the dose 25 mg/kg/day x 5 was determined as percentage increase in the life span as compared with control tumor bearers; assay type: functional; conditions: Mus musculus, L1210, ip; method in brief: as §3

SMILES: C[C@H]1C[C@@H]2[C@H]([C@@H](O)C[C@@]3(C)[C@H]2CC[C@]3(O)C(=O)CO)[C@@]2(C)C=CC(=O)C=C12.Nc1ccn([C@@H]2O[C@H](CO)[C@@H](O)[C@@H]2O)c(=O)n1
- T/C (L1210 [1]): 13
- Weight change (L1210 [2]): -2.38 g mouse-1
- Weight change (L1210 [3]): -1.38 g mouse-1
- T/C (L1210 [4]): 15
- Survivors (L1210 [5]): 0
- ILS (L1210 [6]): 36%
- Survival time (L1210 [7]): 9 days
- Survival time (L1210 [8]): 11 days
- ILS (L1210 [9]): 44%
- Survivors (L1210 [10]): 0

SMILES: Nc1ccn([C@@H]2O[C@H](CO)[C@@H](O)[C@@H]2O)c(=O)n1 [CYTARABINE]
- T/C (L1210 [11]): 13.5
- T/C (L1210 [12]): 14.5
- Weight change (L1210 [13]): -0.63 g mouse-1
- Weight change (L1210 [14]): -3.64 g mouse-1
- T/C (L1210 [15]): 17
- Weight change (L1210 [16]): -3.8 g mouse-1
- Weight change (L1210 [17]): 2 g mouse-1
- Survival time (L1210 [18]): 14 days
- Survivors (L1210 [19]): 0
- Survivors (L1210 [20]): 0
- Survival time (L1210 [21]): 9 days
- Survival time (L1210 [22]): 9 days
- Survivors (L1210 [23]): 0
- ILS at 5 mg/kg/day (L1210 [24]): 50%
- ILS at 9.2 mg/kg/day (L1210 [25]): 89%
- ILS at 18.2 mg/kg/day (L1210 [26]): 45%
- Survival time (L1210 [27]): 10 days
- Survivors (L1210 [28]): 1
- ILS at 25 mg/kg/day (L1210 [29]): 19%
